≈ marks a conversion by molar mass, not a printed value.
Key:
[1] = system: Trypanosoma cruzi; assay: Trypanosomicidal activity against axenic epimastigote stage of Trypanosoma cruzi Tulahuen 2 assessed as growth inhibition; type: functional, organism-based
Outline: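 Tulahuen 2 epimastigotes grown axenically at 28 °C in BHI-tryptose with 5% FCS, harvested late log phase, 3×10^6/mL in 24-well plates. Compound added from DMSO stock (≤1% DMSO). Growth as A590 at day 0 and day 5; % inhibition from blank-corrected absorbances; ID50 = concentration halving absorbance relative to untreated controls.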

[2] = Selectivity index, ratio of IC50 for mouse J774.1 cells to IC50 for amastigote stage of Trypanosoma cruzi Tulahuen C4; type: toxicity; conditions: read-out: Ratio IC50
[3] = system: Trypanosoma cruzi; assay: Trypanosomicidal activity against amastigote stage of Trypanosoma cruzi Tulahuen C4 transfected with beta-D-galactosidase infected in african green monkey Vero cells assessed as growth inhibition incubated 5 days prior to beta-D-galactopyranoside addition measured after 4 to 5 hrs by colorimetric assay; type: functional, organism-based
Outline: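 VERO monolayer in phenol red-free RPMI 1640 with 10% FCS, infected with 5×10^4 LacZ-transfected Tulahuen C4 trypomastigotes/well, 24 h at 37 °C, 5% CO2. Compounds added for 5 days. CPRG substrate added, 4–5 h at 37 °C, A570. Actives (>50% inhibition) retested in duplicate at 10.0–0.16; IC50 by logarithmic regression versus untreated control.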

[4] = Selectivity index, ratio of IC50 for mouse J774.1 cells to MIC for Mycobacterium tuberculosis H37Rv; type: functional
Outline: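 Cytotoxicity: J774.1 macrophages in DMEM with 4 mM L-glutamine and 10% heat-inactivated FCS, seeded at 5 × 10^4/well, attached 48 h at 37 °C, 5% CO2. Exposed 48 h to 12.5–400.0 µM compound or vehicle. MTT at 0.1 mg/mL final for 3 h, formazan dissolved in DMSO/glycine buffer pH 10.5, A560 read. IC50 by linear regression, divided by the MIC against the same MTB strain.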

[5] = Cytotoxicity against mouse J774.1 cells assessed as cell viability after 48 hrs by MTT assay; type: cell-based; conditions: J774.1, 48 h
Outline: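 J774.1 macrophages in DMEM with 4 mM L-glutamine and 10% heat-inactivated FCS, 5×10^4 cells/well, attached 48 h at 37 °C, 5% CO2. Exposed 48 h to compounds (12.5–400.0 µM) or vehicle. MTT 0.1 mg/mL final, 3 h at 37 °C; formazan dissolved in DMSO/glycine buffer pH 10.5, A560. IC50 by linear regression versus solvent control.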

[6] = system: Mycobacterium tuberculosis; assay: Antimycobacterial activity against Mycobacterium tuberculosis H37Rv assessed as growth inhibition after 5 days by MTT assay; type: functional; conditions: 120 h
Outline: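 MTB inoculum made from 20–30-day slant growth in Tween 80/0.2% BSA, adjusted to McFarland No. 1, then diluted in 7H9GC broth (Middlebrook 7H9, glycerol, Casitone, OADC). Final inoculum about 1.2 × 10^6 CFU/mL. Compounds taken from DMSO stock to final 0.4–25 in broth, with a DMSO control. Plates run 5 days at 37 °C, then tetrazolium (MTT)–Tween 80 added for a further 24 h at 37 °C. Read-out is MIC.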

[7] = system: Plasma; assay: Metabolic stability in human plasma at pH 3 at 40 uM after 3 hrs; type: ADME, cell-free; conditions: pH 3, 3 h
[8] = Aqueous stability of the compound in Tris.HCl buffer at pH 7.4 at 1 mM after 24 hrs by spectrophotometric analysis; type: physicochemical; conditions: pH 7.4, 24 h, 1000 µM
Outline: (§1)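 Compound from DMSO stock, 1 mM final in aqueous buffer (KCl·HCl pH 2, acetate pH 5, Tris·HCl pH 7.4 or 8.3), incubated 37 °C for 24 h. Absorbance spectrum 250–450 nm compared with a freshly prepared, unincubated solution. TLC of ethyl acetate extracts to confirm or exclude decomposition products.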

[9] = Aqueous stability of the compound in Tris.HCl buffer at pH 8.3 at 1 mM after 24 hrs by spectrophotometric analysis; type: physicochemical; conditions: pH 8.3, 24 h, 1000 µM; outline: as §1
[10] = Aqueous stability of the compound in acetate buffer at pH 5 at 1 mM after 24 hrs by spectrophotometric analysis; type: physicochemical; conditions: pH 5, 24 h, 1000 µM; outline: as §1
[11] = Aqueous stability of the compound in KCl.HCl buffer at pH 2 at 1 mM after 24 hrs by spectrophotometric analysis; type: physicochemical; conditions: pH 2, 24 h, 1000 µM; outline: as §1
[12] = system: Salmonella typhimurium; assay: Mutagenicity in Salmonella typhimurium TA98 at 3.1 to 250 ug/plate in presence of S9 fraction; type: toxicity, organism-based; conditions: salmonella enterica subsp. enterica serovar typhimurium
Outline: (§2)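 Direct plate incorporation with S. typhimurium TA98 on minimal glucose agar (Vogel-Bonner E, 40% glucose). Compounds in DMSO assayed in triplicate at doses starting from the highest non-toxic dose, with or without Aroclor-treated mouse liver S9. Controls: DMSO, 4-nitro-o-phenylenediamine (−S9), 2-aminofluorene (+S9). Revertants counted manually; mutagenic if ≥2× negative control at two consecutive doses.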

[13] = system: Salmonella typhimurium; assay: Mutagenicity in Salmonella typhimurium TA98 at 3.1 to 250 ug/plate in absence of S9 fraction; type: toxicity, organism-based; conditions: salmonella enterica subsp. enterica serovar typhimurium; outline: as §2
[14] = system: Leishmania amazonensis; assay: Leishmanicidal activity against axenic amastigote stage of Leishmania amazonensis MHOM/BR/76/LTB-012 assessed as growth inhibition after 72 hrs by MTT assay; type: functional, organism-based; conditions: MHOM/BR/76/LTB-012, 72 h
Outline: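 L. amazonensis axenic amastigotes (MHOM/BR/76/LTB-012), weekly passages in MAA/20 at 32 °C, 5% CO2. Seeded in 96-well plates; compounds in DMSO at 100 to 1 final, 72 h. MTT added for 4 h, stopped with 50% isopropanol–10% SDS, 30 min agitation at room temperature, A570. Triplicate; % inhibition versus control, IC50 from several concentrations.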

[15] = system: Salmonella typhimurium; assay: Mutagenicity in Salmonella typhimurium TA98 at 6.2 to 500 ug/plate in presence of S9 fraction; type: toxicity, organism-based; conditions: salmonella enterica subsp. enterica serovar typhimurium; outline: as §2
[16] = system: Salmonella typhimurium; assay: Mutagenicity in Salmonella typhimurium TA98 at 6.2 to 500 ug/plate in absence of S9 fraction; type: toxicity, organism-based; conditions: salmonella enterica subsp. enterica serovar typhimurium; outline: as §2
[17] = Ratio of compound IC50 to amphotericin B IC50 for mouse J774.1 cells; type: ADME; conditions: read-out: Ratio IC50
[18] = Selectivity index, ratio of IC50 for mouse J774.1 cells to IC50 for axenic amastigote stage of Leishmania amazonensis MHOM/BR/76/LTB-012; type: toxicity; conditions: read-out: Ratio IC50
[19] = Selectivity index, ratio of IC50 for african green monkey Vero cells to IC50 for amastigote stage of Trypanosoma cruzi Tulahuen C4; type: toxicity, cell-based; conditions: read-out: Ratio IC50
[20] = system: Salmonella typhimurium; assay: Mutagenicity in Salmonella typhimurium TA98 at 500 ug/plate in presence of S9 fraction; type: toxicity, organism-based; conditions: salmonella enterica subsp. enterica serovar typhimurium; outline: as §2
[21] = system: Salmonella typhimurium; assay: Mutagenicity in Salmonella typhimurium TA98 at 500 ug/plate in absence of S9 fraction; type: toxicity, organism-based; conditions: salmonella enterica subsp. enterica serovar typhimurium; outline: as §2
[22] = system: Salmonella typhimurium; assay: Mutagenicity in Salmonella typhimurium TA98 at 150 ug/plate in presence of S9 fraction; type: toxicity, organism-based; conditions: salmonella enterica subsp. enterica serovar typhimurium; outline: as §2
[23] = system: Salmonella typhimurium; assay: Mutagenicity in Salmonella typhimurium TA98 at 150 ug/plate in absence of S9 fraction; type: toxicity, organism-based; conditions: salmonella enterica subsp. enterica serovar typhimurium; outline: as §2
[24] = system: Salmonella typhimurium; assay: Mutagenicity in Salmonella typhimurium TA98 at 4.9 to 400 ug/plate in presence of S9 fraction; type: toxicity, organism-based; conditions: salmonella enterica subsp. enterica serovar typhimurium; outline: as §2
[25] = system: Salmonella typhimurium; assay: Mutagenicity in Salmonella typhimurium TA98 at 4.9 to 400 ug/plate in absence of S9 fraction; type: toxicity, organism-based; conditions: salmonella enterica subsp. enterica serovar typhimurium; outline: as §2
[26] = system: Salmonella typhimurium; assay: Mutagenicity in Salmonella typhimurium TA98 at 20 ug/plate in absence of S9 fraction; type: toxicity, organism-based; conditions: salmonella enterica subsp. enterica serovar typhimurium
Outline: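 TA98 direct plate incorporation on minimal glucose agar (Vogel-Bonner E, 40% glucose), without S9. Compounds in DMSO were run in triplicate, highest dose nontoxic to bacteria. 4-nitro-o-phenylenediamine (20.0 per plate) was the positive control and DMSO the negative. Revertants were counted manually. Mutagenic meant at least double the negative-control revertants at two consecutive doses. Values are means of two independent experiments.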

[27] = Cytotoxicity against mouse J774.1 cells assessed as cell viability after 72 hrs by MTT assay; type: cell-based; conditions: J774.1, 72 h

SMILES | IC50 [1] [µM] | selectivity ratio [2] | IC50 [3] [µM] | Selectivity Index [4] | IC50 [5] [µM] | MIC [6] [µM] | Stability [7] | Stability [8] | Stability [9] | Stability [10] | Stability [11] | IC50 [14] [µM] | selectivity ratio [18] | other results
O=C(N/N=C/c1c(-c2ccccc2)no[n+]1[O-])c1ccc2c(c1)OCO2 | 50 | > 5 | < 30.7 | <2 | 162 | > 71 | Stable | Stable | Stable | Stable | Stable | – | – | Activity [12]: Non-toxic; Activity [13]: Non-toxic
O=C(N/N=C/c1ccc2no[n+]([O-])c2c1)c1ccc2c(c1)OCO2 | 50 | < 5 | > 28.4 | <2 | 174 | > 76.7 | – | – | – | – | – | 1.3 | 134 | Activity [15]: Non-toxic; Activity [16]: Non-toxic; selectivity ratio [17]: 28.5
Cc1nc2ccccn2c1C(=O)N/N=C/c1c(-c2ccccc2)no[n+]1[O-] | 5 | 62 | 0.91 | 3.2 | 56.2 | 17.3 (≈ 6.27 µg/mL) | Stable | Stable | – | Stable | Stable | – | – | selectivity ratio [19]: 12; Activity [12]: Non-toxic; Activity [13]: Non-toxic
Cc1[nH]cnc1C(=O)N/N=C/c1ccc2no[n+]([O-])c2c1 | 172 | < 1 | > 35 | 0.8 | 33.9 | 43.7 (≈ 12.5 µg/mL) | – | – | – | – | – | – | – | Activity [20]: Toxic; Activity [21]: Toxic
O=C(N/N=C/c1ccc2no[n+]([O-])c2c1)c1cnn(-c2ccccc2)c1 | 29.5 | – | > 30.9 | <2 | 37.1 | > 17.9 | – | – | – | – | – | 1.4 | 27 | selectivity ratio [17]: 5
COc1cc(/C=N/NC(=O)c2no[n+]([O-])c2C)ccc1O | – | – | – | – | > 400 | > 85.6 | – | – | – | – | – | 1.7 | > 235 | Activity [15]: Non-toxic; Activity [16]: Non-toxic; selectivity ratio [17]: 50
Cc1c(/C=N/NC(=O)c2ccncc2)no[n+]1[O-] | > 300 | – | > 40.5 | >250 | > 400 | 1.6 (≈ 0.396 µg/mL) | Stable | Stable | Stable | Stable | Stable | 25.3 | > 16 | Activity [15]: Non-toxic; Activity [16]: Non-toxic
O=C(N/N=C/c1ccc2no[n+]([O-])c2c1)c1ccncc1 | 33.4 | 24 | 5.6 | 385 | 135 | 0.35 (≈ 0.0991 µg/mL) | Stable | Stable | Stable | Stable | Stable | – | – | selectivity ratio [19]: 2.5; Activity [22]: Toxic; Activity [23]: Toxic
O=C(N/N=C/c1c(-c2ccccc2)no[n+]1[O-])c1ccncc1 | 11 | > 63 | 6.4 | >667 | > 400 | 0.6 (≈ 0.186 µg/mL) | Stable | Stable | Stable | Stable | Stable | – | – | selectivity ratio [19]: 2.5; Activity [24]: Non-toxic; Activity [25]: Non-toxic
Nc1ccc([N+](=O)[O-])cc1N | – | – | – | – | – | – | – | – | – | – | – | – | – | Activity [26]: Toxic
C[C@@H]1[C@H](O)[C@@H](C)/C=C/C=C/C=C/C=C/C=C/C=C/C=C/[C@H](O[C@@H]2O[C@H](C)[C@@H](O)[C@H](N)[C@@H]2O)C[C@@H]2O[C@](O)(C[C@@H](O)C[C@@H](O)[C@H](O)CC[C@@H](O)C[C@@H](O)CC(=O)O[C@H]1C)C[C@H](O)[C@H]2C(=O)O [AMPHOTERICIN B] | – | – | – | – | – | – | – | – | – | – | – | – | 4.7 | IC50 [27]: 0.52 µM

From ChEMBL document CHEMBL2331334, “Hybrid furoxanyl N-acylhydrazone derivatives as hits for the development of neglected diseases drug candidates” (Eur J Med Chem, 2013)
